Source: PubChem (several laboratories)
The list is not random: actives were taken first. Their share in the collection is about 3%.
MC4R antagonist = human MC4R antagonism in cAMP assay; 360,000 tested, 0.48% active; inhibition, % at 6.5 µM; AID 540295; MC4R-expressing cells, MTII-stimulated cAMP, LANCE TR-FRET; P32245;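 active means inhibition above its plate's cutoff, the mean of tested wells on that plate plus 3 SD, cut at about 29% in these data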
Target sequence (P32245 whole entry, looked up): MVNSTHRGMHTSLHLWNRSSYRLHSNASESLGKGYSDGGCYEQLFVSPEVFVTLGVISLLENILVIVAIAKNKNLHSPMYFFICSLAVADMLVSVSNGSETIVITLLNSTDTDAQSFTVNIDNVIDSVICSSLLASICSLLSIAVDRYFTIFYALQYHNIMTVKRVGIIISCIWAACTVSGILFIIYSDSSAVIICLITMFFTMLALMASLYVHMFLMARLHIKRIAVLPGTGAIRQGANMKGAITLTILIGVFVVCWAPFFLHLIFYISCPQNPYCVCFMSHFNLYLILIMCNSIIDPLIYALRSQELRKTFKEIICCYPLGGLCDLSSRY
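Test system: U2OS cells stably expressing human melanocortin 4 receptor (MC4R); also added: Melanotan II challenge; compound: 6.5 µM single dose; timing: 30-min compound preincubation, 1-h Melanotan II challenge, 1-h detection, room temperature; signal: Eu-cAMP/anti-cAMP TR-FRET, emission 671 nm; repeats: one well per compound, no replicates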
ABHD5-PLIN5 inh = ABHD5-PLIN5 protein interaction inhibition | 360,000 tested, 0.78% active | inhibition, % at 4 µM | Q00G26+Q8WTS1 | AID 602281 | Split G. princeps luciferase complementation, luminescence, 4 h;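 active means inhibition above the mean inhibition across every tested compound plus 3 SD, cut at about 22% in these data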
Beta2AR agonist = agonists of human beta-2 adrenergic receptor inducing internalization. P07550. Am2.2-beta2AR cells, FAP receptor internalization, flow cytometry. response, % (no concentration beside the values). 340,000 tested, 0.43% active. AID 504454;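 active means response above a set limit, near 3 SD of response in nonfluorescent compounds, cut at about 42% in these data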
PfG6PD inh = PfG6PD (Plasmodium falciparum) enzyme inhibition. PfGluPho enzyme, NADPH resazurin-diaphorase fluorescence. inhibition, % at 20 µM. 350,000 tested, 0.78% active. AID 504690;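 active means inhibition reaching at least a set limit at 20 µM in the primary screen, cut at about 59% in these data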
MC4R barr agon = agonists of human melanocortin 4 receptor (MC4R) beta-arrestin. P32245. U2OS MC4R beta-arrestin complementation, luminescence; percent of melanotan II response, DMSO zero. activation, % at 8.9 µM. 360,000 tested, 0.98% active;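 active means activation above a per-plate cutoff, the mean activation of sample wells on that plate plus 3 SD, cut at about 8% in these data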
ABHD5-PLIN5 conf = ABHD5-PLIN5 interaction inhibition, confirmed. inhibition, % at 4 µM. shares compounds with ABHD5-PLIN5 inh. biochemical ABHD5-PLIN5 interaction, luminescence. 2,200 tested, 67% active; in the data active means inhibition above about 23%
HNF4 split-luc = active in HNF4 split-luciferase counter-screen for ABHD5-PLIN5 inhibitors | HNF4 dimerization, luminescence, biochemical | shares compounds with ABHD5-PLIN5 inh | AID 651674 | 2,200 tested, 77% active | inhibition, % at 4 µM;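 active means mean inhibition across replicate wells exceeding the computed hit threshold, cut at about 13% in these data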;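 further: light from luciferase halves that rejoin when HNF4 fusion proteins dimerize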
Numbers stand for hits.

For COc1cccc2c1C(=O)C=C(C)C2=O the results were MC4R antagonist inactive, ABHD5-PLIN5 inh 37.3, Beta2AR agonist inactive, PfG6PD inh inactive, MC4R barr agon inactive, ABHD5-PLIN5 conf 56.6 and HNF4 split-luc 63.5.
Screening C=CCSc1nc2ccccc2n1C(=O)/C=C/c1cc(OC)c(OC)c(OC)c1 returned MC4R antagonist inactive, ABHD5-PLIN5 inh 42.5, Beta2AR agonist 85.8, PfG6PD inh inactive, MC4R barr agon inactive, ABHD5-PLIN5 conf 88.1 and HNF4 split-luc 71.7.
`CCOc1cc(/C=C2\CCC/C(=C\c3cc(Cl)c(O)c(OCC)c3)C2=O)cc(Cl)c1O` gave MC4R antagonist inactive, ABHD5-PLIN5 inh 55.3, Beta2AR agonist inactive, PfG6PD inh inactive, MC4R barr agon inactive, ABHD5-PLIN5 conf 68.2 and HNF4 split-luc 47.6.
`C=CCOc1ccc(C(=O)/C=C2/C(=O)Nc3ccccc32)cc1` gave MC4R antagonist inactive, ABHD5-PLIN5 inh 67.2, Beta2AR agonist inactive, PfG6PD inh inactive, MC4R barr agon inactive, ABHD5-PLIN5 conf 71.8 and HNF4 split-luc 67.5.
For Cc1ccc(-n2nnnc2Sc2ccc(S(=O)(=O)NCCN(C)C)cc2[N+](=O)[O-])cc1 the results were MC4R antagonist inactive, ABHD5-PLIN5 inh 31.2, Beta2AR agonist inactive, PfG6PD inh inactive, MC4R barr agon inactive, ABHD5-PLIN5 conf inactive and HNF4 split-luc 34.2.
`Cn1cc(C(=O)N/N=C/C(Br)=C\c2ccccc2)ccc1=O` gave MC4R antagonist inactive, ABHD5-PLIN5 inh 25.6, Beta2AR agonist inactive, PfG6PD inh inactive, MC4R barr agon inactive, ABHD5-PLIN5 conf inactive and HNF4 split-luc 26.3.
`CCCCNC1=CC(=O)C(=O)c2ccccc21` gave MC4R antagonist inactive, ABHD5-PLIN5 inh inactive, Beta2AR agonist inactive, PfG6PD inh inactive and MC4R barr agon inactive.
Cc1ccc([N+](=O)[O-])cc1NC(=S)NC(=O)C(C)(C)C was read as MC4R antagonist inactive, ABHD5-PLIN5 inh inactive, Beta2AR agonist inactive, PfG6PD inh inactive and MC4R barr agon inactive.
O=C(O)c1cc2ccccc2c(N=Nc2cccnc2)c1O was read as MC4R antagonist inactive, ABHD5-PLIN5 inh inactive, Beta2AR agonist inactive, PfG6PD inh inactive and MC4R barr agon inactive.
`Cc1ccc(-c2csc(NC(=O)C[n+]3cc(-c4ccc(C)cc4)n4c3CCC4)n2)cc1` gave MC4R antagonist inactive, ABHD5-PLIN5 inh 24.9, Beta2AR agonist inactive, PfG6PD inh inactive, MC4R barr agon inactive, ABHD5-PLIN5 conf inactive and HNF4 split-luc inactive.
N#CCCN(C(=O)COC(=O)CCNS(=O)(=O)c1ccccc1)c1ccccc1 was read as MC4R antagonist inactive, ABHD5-PLIN5 inh inactive, Beta2AR agonist inactive, PfG6PD inh inactive and MC4R barr agon inactive.
CCCc1cc(CN2CCOCC2)c(O)c(CN2CCOCC2)c1O was read as MC4R antagonist inactive, ABHD5-PLIN5 inh 25, Beta2AR agonist inactive, PfG6PD inh inactive, MC4R barr agon inactive, ABHD5-PLIN5 conf 63 and HNF4 split-luc 100.
O=[N+]([O-])/C=C\c1ccc(N2CCCC2)c(F)c1 was read as MC4R antagonist inactive, ABHD5-PLIN5 inh 64, Beta2AR agonist inactive, PfG6PD inh inactive, MC4R barr agon inactive, ABHD5-PLIN5 conf 98 and HNF4 split-luc 100.
Screening CCC1(c2ccccc2)NC(=O)N(CC(=O)N(C)Cc2ccccc2)C1=O (configuration not stated) returned MC4R antagonist inactive, ABHD5-PLIN5 inh inactive, Beta2AR agonist inactive, PfG6PD inh inactive and MC4R barr agon inactive.
O=C(Cc1ccsc1)NNC(=O)c1ccccc1Cl was read as MC4R antagonist inactive, ABHD5-PLIN5 inh inactive, Beta2AR agonist inactive, PfG6PD inh inactive and MC4R barr agon inactive.
CCc1ccc(-c2nc(CS(=O)CC(=O)NCc3ccc4c(c3)OCO4)c(C)o2)cc1 (configuration not stated) was read as MC4R antagonist inactive, ABHD5-PLIN5 inh inactive, Beta2AR agonist inactive, PfG6PD inh inactive and MC4R barr agon inactive.
